# Assay results published in ChEMBL document CHEMBL1938287, “Design and synthesis of inhaled p38 inhibitors for the treatment of chronic obstructive pulmonary disease” (J Med Chem, 2011).
# Legend:
# [1] = Metabolic stability in human liver microsomes; type: ADME, Microsome; conditions: read-out: Stability
# [2] = Metabolic stability in human liver microsomes assessed as phase II glucuronidation in the presence of uridine diphosphate glucuronic acid and absence of NADPH; type: ADME, Microsome; conditions: read-out: Stability
# Method in brief: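 Human liver microsomes incubated with the cofactor UDPGA and without NADPH, to assess phase II glucuronidation.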
# [3] = Half life in rat at 1 mg/kg, iv; type: ADME, organism-based; parameters: dose 1 mg/kg, route intravenous; conditions: in vivo
# Method in brief: (§1)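 Intravenous pharmacokinetics in rats from a 1 mg/kg dose; blood sampled.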
# [4] = Intrinsic clearance in rat liver microsomes; type: ADME, Microsome; conditions: read-out: CLH
# [5] = Volume of distribution at steady state in rat at 1 mg/kg, iv; type: ADME, organism-based; parameters: dose 1 mg/kg, route intravenous; conditions: in vivo, read-out: Vdss
# [6] = Oral bioavailability in rat at 3 mg/kg; type: ADME, organism-based; conditions: in vivo
# Method in brief: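 Oral pharmacokinetics in rats from a 3 mg/kg dose.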
# [7] = Clearance in rat at 1 mg/kg, iv; type: ADME, organism-based; parameters: dose 1 mg/kg, route intravenous; conditions: in vivo; method in brief: as §1
# Rattus norvegicus = species on record: Rattus norvegicus; assay: Unbound clearance in rat; type: ADME, organism-based; conditions: in vivo
# [8] = Solubility in simulated lung fluid; type: physicochemical
# Canis familiaris = species on record: Canis familiaris; assay: Unbound clearance in dog; type: ADME, organism-based, Canis lupus familiaris; conditions: in vivo
# [9] = Oral bioavailability in rat at 0.5 mg/kg; type: ADME, organism-based; conditions: in vivo
# Method in brief: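 Oral pharmacokinetics in rats from a 0.5 mg/kg dose; blood sampled.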
# [10] = Volume of distribution at steady state in dog at 0.5 mg/kg, iv; type: ADME, organism-based, Canis lupus familiaris; parameters: dose 0.5 mg/kg, route intravenous; conditions: in vivo, read-out: Vdss
# Liver microsomes [11] = assay: Drug metabolism in rat liver microsomes; type: ADME, Microsome
# Liver microsomes [12] = assay: Drug metabolism in human liver microsomes; type: ADME, Microsome
# [13] = Half life in dog at 0.5 mg/kg, iv; type: ADME, organism-based, Canis lupus familiaris; parameters: dose 0.5 mg/kg, route intravenous; conditions: in vivo
# Method in brief: (§2)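 Intravenous pharmacokinetics in dogs from a 0.5 mg/kg dose; blood sampled.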
# [14] = Dissociation constant, pKa of the compound; type: physicochemical
# [15] = Aqueous solubility of the compound; type: physicochemical
# [16] = Drug metabolism in dog liver microsomes; type: ADME, Canis lupus familiaris, Microsome
# [17] = Lipophilicity, log D of the compound; type: physicochemical; conditions: octanol/water
# [18] = Clearance in dog at 0.5 mg/kg, iv; type: ADME, organism-based, Canis lupus familiaris; parameters: dose 0.5 mg/kg, route intravenous; conditions: in vivo; method in brief: as §2
microsomal CLint [1] [µL/min/mg],microsomal CLint [2] [µL/min/mg],SMILES,other results
> 320,–,CC(C)c1nnc2ccc(Sc3ccccc3CNC(=O)Nc3cc(C(C)(C)C)nn3-c3ccccc3)cn12,–
> 320,1.7,CSC(C)(C)c1cc(NC(=O)NCc2ccccc2Sc2ccc3nnc(C(C)C)n3c2)n(-c2ccccc2)n1,–
196,–,CC(C)c1nnc2ccc(Sc3ccccc3CNC(=O)Nc3cc(C(C)(C)C)nn3-c3ccc(O)cc3)cn12,–
> 440,2,CSC(C)(C)c1cc(NC(=O)NCc2ccccc2Sc2ccc3nnc(C(C)C)n3c2)n(-c2cccc(O)c2)n1,half-life [3]: 1 h; microsomal CLint [4]: 200 µL/min/mg; Vd [5]: 0.9 L/kg; bioavailability [6]: < 5%; clearance [7]: 77 mL/min/kg; CL free (Rattus norvegicus): > 9600 mL/min/kg
303,66,CC(C)c1nnc2ccc(Sc3ccccc3CNC(=O)Nc3cc(C(C)(C)C)nn3-c3ccc(Cl)c(O)c3)cn12,–
> 440,27,CSCC(C)(C)c1cc(NC(=O)NCc2ccccc2Sc2ccc3nnc(-c4ccccc4O)n3c2)n(-c2ccccc2)n1,–
> 440,43,Cc1ccc(-n2nc(C(C)(C)C)cc2NC(=O)NCc2ccccc2Sc2ccc3nnc(-c4cc(O)ccc4Cl)n3c2)cc1,–
132,–,Cc1ccc(-n2nc(C(C)(C)C)cc2NC(=O)NCc2ccccc2Sc2ccc3nnc(-c4ccc(O)cc4Cl)n3c2)cc1,–
304,11,CSc1ccccc1-c1nnc2ccc(Sc3ccccc3CNC(=O)Nc3cc(C(C)(C)C)nn3-c3cccc(O)c3)cn12,–
> 287,8,CC(C)(C)c1cc(NC(=O)NCc2ccccc2Sc2ccc3nnc(-c4ccccc4O)n3c2)n(-c2cccc(OCCO)c2)n1,solubility [8]: 1 µg/mL
202,130,CC(C)(C)c1cc(NC(=O)NCc2ccccc2Sc2ccc3nnc(-c4ccccc4OCCO)n3c2)n(-c2ccc(O)c(Cl)c2)n1,–
> 440,310,CSCC(C)(C)c1cc(NC(=O)NCc2ccccc2Sc2ccc3nnc(-c4ccccc4OCCO)n3c2)n(-c2ccc(O)c(Cl)c2)n1,–
> 347,205,CC(C)(C)c1cc(NC(=O)NCc2ccccc2Sc2ccc3nnc(-c4ccccc4SCCO)n3c2)n(-c2ccc(O)c(Cl)c2)n1 [PF-03715455],CL free (Canis familiaris): 15000 mL/min/kg; bioavailability [9]: < 5%; Vd [10]: 0.06 L/kg; Drug metabolism (Liver microsomes [11]): Active; half-life [3]: 1 h; Drug metabolism (Liver microsomes [12]): Active; half-life [13]: 0.5 h; pKa [14]: 7.45; solubility [15]: < 100 µg/mL; Drug metabolism [16]: Active; Vd [5]: 0.19 L/kg; clearance [7]: 33.8 mL/min/kg; logD [17]: > 4.1; clearance [18]: 13.1 mL/min/kg; CL free (Rattus norvegicus): 33000 mL/min/kg

# The next lines start with the compound.
SMILES,microsomal CLint [1] [µL/min/mg],microsomal CLint [2] [µL/min/mg],other results
CC(C)c1nnc2ccc(Sc3ccccc3CNC(=O)Nc3cc(C(C)(C)C)nn3-c3cccc(O)c3)cn12,385,–,–
CC(C)c1nnc2ccc(Sc3ccccc3CNC(=O)Nc3cc(C(C)(C)C)nn3-c3ccc(O)c(Cl)c3)cn12,> 287,155,–
Cc1ccc(-n2nc(C(C)(C)C)cc2NC(=O)NCc2ccccc2Sc2ccc3nnc(-c4ccccc4O)n3c2)cc1,279,–,–
Cc1cccc(-n2nc(C(C)(C)C)cc2NC(=O)NCc2ccccc2Sc2ccc3nnc(-c4cccc(Cl)c4O)n3c2)c1,126,41,–
CC(C)(C)c1cc(NC(=O)NCc2ccccc2Sc2ccc3nnc(-c4ccccc4OCCO)n3c2)n(-c2cccc(O)c2)n1,> 320,–,–
CC(C)(C)c1cc(NC(=O)NCc2ccccc2Sc2ccc3nnc(-c4cc(O)ccc4Cl)n3c2)n(-c2cccc(OCCO)c2)n1,> 285,53,–
CSCC(C)(C)c1cc(NC(=O)NCc2ccccc2Sc2ccc3nnc(-c4cc(O)ccc4Cl)n3c2)n(-c2cccc(OCCO)c2)n1,> 216,47,–
CC(C)(C)c1cc(NC(=O)NCc2ccccc2Sc2ccc3nnc(-c4ccccc4OCCO)n3c2)n(-c2ccc(Cl)c(O)c2)n1,232,70,–
CC(C)(C)c1cc(NC(=O)NCc2ccccc2Sc2ccc3nnc(-c4ccccc4OCCO)n3c2)n(-c2ccc(O)c(F)c2)n1,> 440,–,–
CC(C)(C)c1cc(NC(=O)NCc2ccccc2Sc2ccc3nnc(-c4ccccc4SCCO)n3c2)n(-c2cccc(O)c2)n1,> 440,4,–
CSCC(C)(C)c1cc(NC(=O)NCc2ccccc2Sc2ccc3nnc(-c4ccccc4SCCO)n3c2)n(-c2ccc(O)c(Cl)c2)n1,–,264,–
C[C@@H]1C[C@H]2[C@@H]3C[C@H](F)C4=CC(=O)C=C[C@]4(C)[C@@]3(F)[C@@H](O)C[C@]2(C)[C@@]1(O)C(=O)SCF [FLUTICASONE],–,–,solubility [8]: 0.5 µg/mL
